Results on three molecules are retold here after ChEMBL document CHEMBL4257478, “Design, synthesis and evaluation of (R)-3-(7-(methyl(7H-pyrrolo[2,3-d]pyrimidin-4-yl)amino)-5-azaspiro[2.4]heptan-5-yl)-3-oxopropanenitrile as a JAK1-selective inhibitor” (Medchemcomm, 2018).

The species entered for one series is Homo sapiens. The experiment in a line: Selectivity index, ratio of IC50 for human JAK2 to IC50 for human JAK1. In outline: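 Kinase activity assays run as a commercial service at Km ATP; IC50 values fitted from concentration-response data; ratio of JAK2 to JAK1 IC50.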
Series [1] is described as follows: Metabolic stability in rat plasma assessed as parent compound remaining at 10 uM after 30 mins by LC-MS/MS method. The class given is ADME, cell-free. The note with it: read-out: Stability. In short, it runs like this: (§1)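 Rat plasma spiked with test article at 10 μM and incubated at 37 °C, sampled at 0, 30 and 120 min. Acetonitrile containing chlorpropamide internal standard added, then vortexed and centrifuged at 4 °C; supernatant quantified by LC-MS/MS as % remaining. Procaine and diltiazem served as positive controls.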

Series [2] is described as follows: Metabolic stability in rat plasma assessed as parent compound remaining at 10 uM after 120 mins by LC-MS/MS method. The class given is ADME, cell-free. The note with it: read-out: Stability. In outline: as §1
Series [3] in a line: Protein binding in human plasma at 10 uM after 4 hrs by rapid equilibrium dialysis method. Type of series: ADME, cell-free. The note with it: read-out: PPB (converted). In outline: (§2)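 Rapid equilibrium dialysis of human or rat plasma dosed at 10 μM against PBS pH 7.4, 4 h at 37 °C. Plasma and buffer aliquots were matrix-matched with blank buffer or plasma, precipitated with acetonitrile containing chlorpropamide internal standard, and analysed by LC-MS/MS. Dexamethasone and warfarin served as positive controls.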

Series [4] can be described thus: Protein binding in rat plasma at 10 uM after 4 hrs by rapid equilibrium dialysis method. Type of series: ADME, cell-free. The note with it: read-out: PPB (converted). In outline:
as §2

Series [5] is described as follows: Lipophilicity, log P of the compound in neutral form. Type of series: physicochemical. The note with it: octanol/water.
Series [6] in a line: Metabolic stability in human liver microsomes assessed as parent compound remaining at 1 uM preincubated for 5 mins followed by addition of NADPH regenerating system and measured after 30 mins by LC-MS/MS method. The class given is ADME, microsome. The conditions noted are these: read-out: Stability. In outline:
(§3)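 Liver microsomes (0.5 mg/mL; human, dog or mouse) in 0.1 M phosphate buffer with test article at 1 μM, preincubated 5 min at 37 °C. NADPH regenerating system added, then 30 min at 37 °C. Acetonitrile with chlorpropamide internal standard added, sample centrifuged, supernatant analysed by LC-MS/MS.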
Background: Microsomes from liver hold many membrane-bound enzymes, among them those of drug oxidation.

Series [7] in a line: Metabolic stability in dog liver microsomes assessed as parent compound remaining at 1 uM preincubated for 5 mins followed by addition of NADPH regenerating system and measured after 30 mins by LC-MS/MS method. The class given is ADME, Canis lupus familiaris, microsome. The note with it: read-out: Stability. In outline:
as §3

Series [8] is described as follows: Metabolic stability in rat liver microsomes assessed as parent compound remaining at 1 uM preincubated for 5 mins followed by addition of NADPH regenerating system and measured after 30 mins by LC-MS/MS method. Type of series: ADME, microsome. The conditions noted are these: read-out: Stability. In short, it runs like this: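 Liver microsomes (0.5 mg/mL) in 0.1 M phosphate buffer with test article at 1 μM. Preincubated 5 min at 37 °C, then NADPH regeneration system added and incubated 30 min at 37 °C. Quenched with acetonitrile containing chlorpropamide internal standard and centrifuged; supernatant analysed by LC-MS/MS for % parent remaining. Verapamil served as positive control.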

Series [9] can be described thus: Metabolic stability in mouse liver microsomes assessed as parent compound remaining at 1 uM preincubated for 5 mins followed by addition of NADPH regenerating system and measured after 30 mins by LC-MS/MS method. Type of series: ADME, microsome. The conditions noted are these: read-out: Stability. In outline: as §3
The nature of series [10]: Apparent permeability across apical to basolateral side in human Caco2 cells at 25 uM measured every 15 mins for 60 mins by LC-MS/MS method. The class given is ADME, cell-based. The conditions noted are these: Caco-2. In outline:
(§4)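 Caco-2 cells were seeded at 1×10^6 per 12-well transwell and grown 3 weeks. Test article was 25 μM in HBSS transport buffer (10 mM glucose, 4 mM bicarbonate, 1 mM HEPES, pH 7.4), added to the apical or basolateral side. Incubated 60 min at 37 °C with sampling every 15 min; LC-MS/MS read-out.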
On the technique in general: Passage across Caco-2 layers is used to estimate intestinal permeability.

The nature of series [11]: Apparent permeability across basolateral to apical side in human Caco2 cells at 25 uM measured every 15 mins for 60 mins by LC-MS/MS method. Type of series: ADME, cell-based. The conditions noted are these: Caco-2. In outline:
as §4

The next series has as its target CYP2C9 (Homo sapiens, UniProt P11712). The experiment in a line: Inhibition of CYP2C9 in human liver microsomes assessed as remaining activity at 10 uM using tolbutamide as substrate preincubated for 5 mins followed by addition of NADPH regenerating system and measured after 15 mins by LC-MS/MS analysis relative to control. Type of series: ADME. The note with it: probe tolbutamide, read-out: Activity. In short, it runs like this: (§5)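 Human liver microsomes (0.25 mg/mL) in 0.1 M phosphate buffer with test article at 0 or 10 μM and substrate cocktail, preincubated 5 min at 37 °C. Cocktail A: phenacetin 50 μM, coumarin 2.5 μM, S-mephenytoin 100 μM, dextromethorphan 5 μM, midazolam 2.5 μM. Cocktail B: bupropion 50 μM, amodiaquine 2.5 μM, tolbutamide 100 μM, chlorzoxazone 50 μM. NADPH system added, then 15 min at 37 °C; acetonitrile quench, LC-MS/MS.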

A further series has as its target CYP2C19 (Homo sapiens, UniProt P33261). The experiment in a line: Inhibition of CYP2C19 in human liver microsomes assessed as remaining activity at 10 uM using S-mephenytoin as substrate preincubated for 5 mins followed by addition of NADPH regenerating system and measured after 15 mins by LC-MS/MS analysis relative to control. The class given is ADME. The note with it: probe S-mephenytoin, read-out: Activity. In short, it runs like this: as §5

The target in another series is CYP2E1 (Homo sapiens, UniProt P05181). In words: Inhibition of CYP2E1 in human liver microsomes assessed as remaining activity at 10 uM using chlorzoxazone as substrate preincubated for 5 mins followed by addition of NADPH regenerating system and measured after 15 mins by LC-MS/MS analysis relative to control. Type of series: ADME. The conditions noted are these: probe chlorzoxazone, read-out: Activity. In outline:
as §5

The target in another series is CYP3A4 (Homo sapiens, UniProt P08684). The experiment in a line: Inhibition of CYP3A4 in human liver microsomes assessed as remaining activity at 10 uM using midazolam as substrate preincubated for 5 mins followed by addition of NADPH regenerating system and measured after 15 mins by LC-MS/MS analysis relative to control. Type of series: ADME. The conditions noted are these: probe midazolam, read-out: Activity. In outline: as §5

Series [12] can be described thus: Half life in Sprague-Dawley rat at 10 mg/kg, po after 0.25 to 24 hrs by LC-MS/MS method. The class given is ADME, organism-based. The conditions noted are these: in vivo. In short, it runs like this: (§6)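 Male Sprague Dawley rats, 7-8 weeks old, n=4 per group. IV dose 5 mg/kg free base in 10% ethanol/90% PEG400; oral dose 10 mg/kg as corn oil suspension after 16 h fast. Blood taken 0.08-24 h (IV) or 0.25-24 h (PO). Plasma diluted in acetonitrile with internal standard, analysed by LC-MS/MS, parameters by non-compartmental analysis.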

Series [13] relates to Rattus norvegicus. In words: AUC (0 to infinity) in Sprague-Dawley rat at 5 mg/kg, iv after 0.08 to 24 hrs by LC-MS/MS method. The class given is ADME, organism-based. More on the design: dose 5 mg/kg, time infinity, route intravenous. The conditions noted are these: in vivo. In outline: as §6
In series [14] the test system is Rattus norvegicus. The experiment in a line: Antiarthritic activity in adjuvant-induced SPF LEW/SsNSlc rat arthritis model assessed as paw thickness at 5 mg/kg, po qd measured on 14 days. Type of series: functional. In short, it runs like this: (§7)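 Lewis rats were 10 weeks old after 2 weeks acclimation. Immunized s.c. at the tail base with 0.1 mL complete Freund's adjuvant containing 10 mg/mL heat-killed mycobacterium. From day 12 post-immunization (day 1), n=10 per group, oral dosing once daily for 14 days, vehicle corn oil. Clinical score and hind paw measured twice weekly.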

Series [15] relates to Rattus norvegicus. The experiment in a line: Antiarthritic activity in adjuvant-induced SPF LEW/SsNSlc rat arthritis model assessed as paw thickness at 10 mg/kg, po qd measured on day 14. Type of series: functional. In outline: as §7
The subject of series [16] is Rattus norvegicus. In words: Antiarthritic activity in adjuvant-induced SPF LEW/SsNSlc rat arthritis model assessed as paw thickness at 20 mg/kg, po qd measured on day 14. Type of series: functional. In short, it runs like this: as §7

Sequence of CYP2C19 (P33261 whole entry): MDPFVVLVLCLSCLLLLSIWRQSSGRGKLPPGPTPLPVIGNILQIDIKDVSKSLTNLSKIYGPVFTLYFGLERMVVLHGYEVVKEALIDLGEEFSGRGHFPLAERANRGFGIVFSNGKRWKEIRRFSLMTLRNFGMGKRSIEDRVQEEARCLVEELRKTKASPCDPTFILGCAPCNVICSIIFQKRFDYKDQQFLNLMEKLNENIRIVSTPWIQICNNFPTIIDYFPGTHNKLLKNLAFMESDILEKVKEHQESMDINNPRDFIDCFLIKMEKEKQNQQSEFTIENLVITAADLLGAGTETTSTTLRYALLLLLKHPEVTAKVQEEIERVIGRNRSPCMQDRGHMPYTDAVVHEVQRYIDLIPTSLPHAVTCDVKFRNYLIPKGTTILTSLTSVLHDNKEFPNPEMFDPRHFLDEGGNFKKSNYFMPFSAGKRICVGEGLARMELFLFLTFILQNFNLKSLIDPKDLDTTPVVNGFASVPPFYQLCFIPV
Sequence of CYP2E1 (P05181 whole entry): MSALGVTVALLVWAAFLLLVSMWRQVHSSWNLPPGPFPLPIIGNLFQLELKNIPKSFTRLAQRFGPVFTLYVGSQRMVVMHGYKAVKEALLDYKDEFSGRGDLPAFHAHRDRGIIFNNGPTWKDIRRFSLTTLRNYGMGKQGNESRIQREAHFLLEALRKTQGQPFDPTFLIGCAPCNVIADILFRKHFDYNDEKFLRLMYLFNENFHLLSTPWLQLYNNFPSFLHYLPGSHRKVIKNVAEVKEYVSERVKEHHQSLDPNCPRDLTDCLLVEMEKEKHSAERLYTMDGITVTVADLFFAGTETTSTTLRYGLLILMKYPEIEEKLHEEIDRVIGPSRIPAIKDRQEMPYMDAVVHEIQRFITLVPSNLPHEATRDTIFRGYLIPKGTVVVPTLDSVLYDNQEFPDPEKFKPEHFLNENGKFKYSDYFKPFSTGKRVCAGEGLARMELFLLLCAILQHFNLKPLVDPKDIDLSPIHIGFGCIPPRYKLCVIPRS
Sequence of CYP3A4 (P08684 whole entry): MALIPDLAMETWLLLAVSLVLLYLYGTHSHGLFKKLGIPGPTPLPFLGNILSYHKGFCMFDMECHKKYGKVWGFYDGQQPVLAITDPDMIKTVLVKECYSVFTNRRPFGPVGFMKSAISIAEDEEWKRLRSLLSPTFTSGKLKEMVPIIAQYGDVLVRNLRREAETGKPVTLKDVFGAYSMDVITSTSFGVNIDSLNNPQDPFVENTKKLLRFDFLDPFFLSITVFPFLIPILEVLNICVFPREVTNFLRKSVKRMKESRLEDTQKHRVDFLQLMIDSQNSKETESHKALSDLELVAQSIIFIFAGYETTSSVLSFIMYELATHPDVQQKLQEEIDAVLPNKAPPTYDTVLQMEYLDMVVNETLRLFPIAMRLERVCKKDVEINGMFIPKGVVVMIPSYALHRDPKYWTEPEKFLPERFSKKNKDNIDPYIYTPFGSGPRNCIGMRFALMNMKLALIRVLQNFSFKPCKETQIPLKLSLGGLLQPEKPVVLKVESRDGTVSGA
Sequence of CYP2C9 (P11712 whole entry): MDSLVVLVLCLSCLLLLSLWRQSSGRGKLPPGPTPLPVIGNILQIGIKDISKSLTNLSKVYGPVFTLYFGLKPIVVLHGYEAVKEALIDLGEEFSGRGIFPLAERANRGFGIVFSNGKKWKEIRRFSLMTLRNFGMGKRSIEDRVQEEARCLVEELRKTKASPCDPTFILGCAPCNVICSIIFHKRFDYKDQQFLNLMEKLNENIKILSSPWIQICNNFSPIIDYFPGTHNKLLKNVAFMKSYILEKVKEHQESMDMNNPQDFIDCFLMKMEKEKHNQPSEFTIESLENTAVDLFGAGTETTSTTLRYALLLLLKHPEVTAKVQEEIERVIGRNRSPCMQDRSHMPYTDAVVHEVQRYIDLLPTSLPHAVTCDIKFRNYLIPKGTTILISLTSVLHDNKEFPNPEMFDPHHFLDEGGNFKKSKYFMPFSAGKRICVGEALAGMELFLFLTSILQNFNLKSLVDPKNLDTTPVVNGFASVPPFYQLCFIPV

On to `CN(c1ncnc2[nH]ccc12)[C@H]1CN(S(=O)(=O)c2cccc(C#N)c2)CC12CC2`, for which, in the series filed under Homo sapiens, the Ratio IC50 was found to be 10. In series [1], the remaining at 0.5 h, 10 µM is > 100%. The remaining at 2 h, 10 µM in [2] was > 100%. The fraction unbound at 4 h, 10 µM in series [3] was 0.126; in series [4], 0.142. For the same molecule, the log partition coefficient (logP) in series [5] was 3.69. Moreover, the remaining at 0.5 h, 1 µM in series [6] turned out to be 6%; in [7], 5.5%; in [8] it was 2.4%; in series [9] it was 3.2%. Further, the Papp A→B at 1 h, 25 µM in [10] was 13.4 ×10⁻⁶ cm/s. Moreover, the Papp B→A at 1 h, 25 µM in series [11] was determined as 15.7 ×10⁻⁶ cm/s. For the same molecule, the activity at 0.25 h, 10 µM is 50.4% on CYP2C9, 55.8% at CYP2C19, 59.8% on CYP2E1 and 33.2% at CYP3A4.
`CN(c1ncnc2[nH]ccc12)[C@H]1CN(C(=O)CC#N)CC12CC2`: the remaining at 0.5 h, 10 µM in series [1] was 98.4%. Further, the remaining at 2 h, 10 µM in series [2] turned out to be 89.6%. Moreover, the fraction unbound at 4 h, 10 µM in [3] is 0.702; in series [4], 0.813. Also, the logP in series [5] came out at 1.69. The remaining at 0.5 h, 1 µM in [6] was 94.6%; in series [7], 99.9%; in series [8] it was 84.8%; in [9], 84.9%. In addition, in series [10], the Papp A→B at 1 h, 25 µM stood at 6.6 ×10⁻⁶ cm/s. Further, the apparent permeability from basolateral to apical (Papp B→A) at 1 h, 25 µM in series [11] was 18.5 ×10⁻⁶ cm/s. The activity at 0.25 h, 10 µM on CYP2C9 turned out to be 84.4%; at CYP2C19 it was 66%; at CYP2E1 it was 50.3%; at CYP3A4, 89.7%. Also, the half-life in [12] was 2.1 h. Besides, the AUC in the series on Rattus norvegicus [13] was 920 ng·h/mL. The values for the Activity in the series with Rattus norvegicus [14], with Rattus norvegicus [15] and in the series on Rattus norvegicus [16] were 10.33 mm, 10.21 mm and 10.2 mm, respectively.
Turning to `CCS(=O)(=O)N1C[C@H](N(C)c2ncnc3[nH]ccc23)C2(CC2)C1`, the Ratio IC50 in the series listed under Homo sapiens was found to be 25. In addition, in series [1], the remaining at 0.5 h, 10 µM was > 100%. Further, the remaining at 2 h, 10 µM in [2] was > 100%. Also, the fraction unbound at 4 h, 10 µM in series [3] was 0.556; in series [4], 0.505. Also, the logP in series [5] was determined as 2.07. Moreover, the remaining at 0.5 h, 1 µM in [6] turned out to be 79.7%; in series [7], 56.1%; in series [8] it was 22.9%; in series [9], 33.9%. The Papp A→B at 1 h, 25 µM in series [10] was 25.4 ×10⁻⁶ cm/s. The Papp B→A at 1 h, 25 µM in series [11] came to 25.6 ×10⁻⁶ cm/s. Also, the activity at 0.25 h, 10 µM on CYP2C9 came out at 90.7%; on CYP2C19, 93.8%; on CYP2E1, 63.9%; at CYP3A4 it was 95.4%.

For orientation: logP means a log measure of how a compound divides between an organic and an aqueous phase. Read a high logP as higher lipophilicity. For orientation: Papp A→B means the apparent permeability from the apical to the basolateral side of a cell layer. In general, Papp B→A refers to the apparent permeability from the basolateral to the apical side of a cell layer. The term half-life denotes the time in which the quantity being followed falls by half. Usually AUC stands for the area under the concentration-time curve, a measure of exposure. Read a high AUC as high exposure.
